The source made the active and inactive calls. The rule behind the calls is not given here.
Key:
T98G [1] = assay: Cytotoxicity against human T98G cells after 72 hrs by WST-1 assay; type: functional, cell-based
Method in brief: (§1)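 Viability read with WST-1 72 h after treatment with increasing concentrations; DMSO vehicle 0.1% final. T98G and HepG2 grown in DMEM/10% FBS/pen-strep at 37 °C, 5% CO2. Patient-derived GBM cells (WHO grade IV; proneural, classical, mesenchymal) grown in NeuroCult NSA with B-27, 20 ng/mL EGF and 20 ng/mL FGF2. EC50 from curve fit, reported only when extrapolable. Mean of ≥3 independent experiments in triplicate.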

T98G [2] = assay: Cytotoxicity against human T98G cells assessed as cell killing at 10 uM after 72 hrs by WST-1 assay relative to control; type: functional
Method in brief: (§2)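 Maximal killing is the largest % loss of viability against 0.1% DMSO vehicle, read by WST-1 72 h after treatment, at the stated concentration. T98G/HepG2 grown in DMEM/10% FBS; patient-derived GBM grown in NeuroCult NSA with B-27, EGF and FGF2 (20 ng/mL each). Mean ± SEM of ≥3 independent experiments in triplicate.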

T98G [3] = assay: Cytotoxicity against human T98G cells assessed as cell killing at 100 nM after 72 hrs by WST-1 assay relative to control; type: functional
Method in brief: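 T98G human GBM cells (ATCC, STR-authenticated, under 6 months in culture) grown in DMEM with 10% FBS and penicillin/streptomycin, 37 °C, 5% CO2. Exposed to increasing compound concentrations in DMSO (0.1% final) for 72 h, then WST-1 viability read. Maximal killing is the largest % viability reduction versus vehicle over the concentrations tested. Mean of ≥3 independent experiments in triplicate.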

T98G [4] = assay: Cytotoxicity against human T98G cells assessed as cell killing at 3 uM after 72 hrs by WST-1 assay relative to control; type: functional; method in brief: as §2
GBM [5] = assay: Cytotoxicity against patient-derived proneural GBM cells after 72 hrs by WST-1 assay; type: functional, cell-based; details: Homo sapiens; method in brief: as §1
GBM [6] = assay: Cytotoxicity against patient-derived classical GBM cells after 72 hrs by WST-1 assay; type: functional, cell-based; details: Homo sapiens; method in brief: as §1
GBM [7] = assay: Cytotoxicity against patient-derived classical GBM cells assessed as cell killing at 3 uM after 72 hrs by WST-1 assay relative to control; type: functional, Homo sapiens; method in brief: as §2
GBM [8] = assay: Cytotoxicity against patient-derived mesenchymal GBM cells after 72 hrs by WST-1 assay; type: functional, cell-based; details: Homo sapiens; method in brief: as §1
GBM [9] = assay: Cytotoxicity against patient-derived mesenchymal GBM cells assessed as cell killing at 1 uM after 72 hrs by WST-1 assay relative to control; type: functional, Homo sapiens; method in brief: as §2
HepG2 [10] = assay: Cytotoxicity against human HepG2 cells after 72 hrs by WST-1 assay; type: functional, cell-based; details: HepG2, 72 h; method in brief: as §1
HepG2 [11] = assay: Cytotoxicity against human HepG2 cells assessed as cell killing at 5.6 uM after 72 hrs by WST-1 assay relative to control; type: functional; method in brief: as §2
SF-295 = assay: Cytotoxicity against human SF295 cells after 48 hrs by sulforhodamine B assay; type: functional, cell-based
SF-539 = assay: Cytotoxicity against human SF539 cells after 48 hrs by sulforhodamine B assay; type: functional, cell-based
COLO 205 = assay: Cytotoxicity against human COLO205 cells after 48 hrs by sulforhodamine B assay; type: functional, cell-based
HT-29 = assay: Cytotoxicity against human HT-29 cells after 48 hrs by sulforhodamine B assay; type: functional, cell-based
HCC 2998 = assay: Cytotoxicity against human HCC2998 cells after 48 hrs by sulforhodamine B assay; type: functional, cell-based
Bos taurus [12] = species on record: Bos taurus; assay: Inhibition of [3H]colchicine binding to bovine brain tubulin at 5 uM after 1 hr liquid scintillation counting assay relative to control
[13] = Inhibition of bovine brain t in presence of 0.4 mM GTP; set-up: species or system Bos taurus
[14] = Induction of bovine brain microtubule destabilization assessed as increase in free tubulin levels after 15 mins by Coomassie G-250 staining-based polyacrylamide gel electrophoresis method; set-up: species or system Bos taurus
Method in brief: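 Bovine brain tubulin purified, polymerized into MTs and sheared. Sheared MTs incubated with compound at 37 °C for 15 min, then centrifuged 10 min at 42,000 rpm at 37 °C. Supernatant (free tubulin) and pellet (MT) run on polyacrylamide gels. EC50 from representative experiments repeated three times.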

GBM [15] = assay: Cytotoxicity against patient-derived proneural GBM cells assessed as cell killing at 1 uM after 72 hrs by WST-1 assay relative to control; type: functional, Homo sapiens; method in brief: as §2
GBM [16] = assay: Cytotoxicity against patient-derived mesenchymal GBM cells assessed as cell killing at 3 uM after 72 hrs by WST-1 assay relative to control; type: functional, Homo sapiens; method in brief: as §2
HepG2 [17] = assay: Cytotoxicity against human HepG2 cells assessed as cell killing at 10 uM after 72 hrs by WST-1 assay relative to control; type: functional; method in brief: as §2
T98G [18] = assay: Cytotoxicity against human T98G cells assessed as cell killing at 1 uM after 72 hrs by WST-1 assay relative to control; type: functional; method in brief: as §2
GBM [19] = assay: Cytotoxicity against patient-derived proneural GBM cells assessed as cell killing at 5.6 uM after 72 hrs by WST-1 assay relative to control; type: functional, Homo sapiens
Method in brief: (§3)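 Patient-derived GBM cells come from freshly resected WHO grade IV tumours. They are subtyped proneural, classical or mesenchymal and kept in NeuroCult NSA medium with B-27, 20 ng/mL EGF and 20 ng/mL FGF2. Cells were treated with increasing compound concentrations (DMSO 0.1% final). Viability was read by WST-1 after 72 h. Maximal killing is the largest % reduction versus vehicle. Mean of ≥3 independent experiments in triplicate.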

GBM [20] = assay: Cytotoxicity against patient-derived classical GBM cells assessed as cell killing at 5.6 uM after 72 hrs by WST-1 assay relative to control; type: functional, Homo sapiens; method in brief: as §3
GBM [21] = assay: Cytotoxicity against patient-derived mesenchymal GBM cells assessed as cell killing at 10 uM after 72 hrs by WST-1 assay relative to control; type: functional, Homo sapiens; method in brief: as §3
GBM [22] = assay: Cytotoxicity against patient-derived classical GBM cells assessed as cell killing at 1 uM after 72 hrs by WST-1 assay relative to control; type: functional, Homo sapiens; method in brief: as §2
HepG2 [23] = assay: Cytotoxicity against human HepG2 cells assessed as cell killing at 0.6 uM after 72 hrs by WST-1 assay relative to control; type: functional; method in brief: as §2
Bos taurus [24] = species on record: Bos taurus; assay: Inhibition of [3H]colchicine binding to bovine brain tubulin at 1 uM after 1 hr liquid scintillation counting assay relative to control

SMILES: CCn1c2ccccc2c2cc(C(=O)c3ccc(Cl)cc3)ccc21
- EC50 (T98G [1]): 1.5 µM
- %max (T98G [2]): 71.1%

SMILES: Cc1ccc(C(=O)c2ccc3c(c2)c2ccccc2n3CC(F)(F)F)c2ccccc12
- EC50 (T98G [1]): 5.6 µM
- %max (T98G [2]): 35.6%

SMILES: CCn1c2ccccc2c2cc(C(=O)c3cccc4c3NCCC4)ccc21
- EC50 (T98G [1]): > 10 µM
- %max (T98G [3]): -18%

SMILES: CCn1c2ccccc2c2cc(C(=O)c3cccc4cccnc34)ccc21
- EC50 (T98G [1]): 8.8 µM
- %max (T98G [2]): 60%

SMILES: CCn1c2ccccc2c2cc(C(=S)c3ccc(C)c4ccccc34)ccc21
- EC50 (T98G [1]): > 10 µM
- %max (T98G [4]): -17%

SMILES: CCn1c2c(c3ccccc31)CN(C(=O)c1ccc(C)c3ccccc13)CC2
- EC50 (T98G [1]): > 10 µM
- %max (T98G [4]): 45.1%

SMILES: CCn1c2ccccc2c2cc(C(=O)c3ccc(C)cc3)ccc21
- EC50 (T98G [1]): 0.993 µM
- %max (T98G [4]): 83.6%

SMILES: CCn1c2ccccc2c2cc(C(=O)c3cccc4ccccc34)ccc21
- EC50 (T98G [1]): 1.7 µM
- %max (T98G [2]): 72%

SMILES: Cc1ccc(C(=O)n2c3ccccc3c3ccccc32)c2ccccc12
- EC50 (T98G [1]): 0.957 µM
- %max (T98G [2]): 89.1%

SMILES: CCn1c2ccccc2c2cc(C(=O)c3ccc(C)c4ccccc34)ccc21
- EC50 (T98G [1]): 0.087 µM
- %max (T98G [2]): 45.3%
- EC50 (GBM [5]): 0.542 µM
- EC50 (GBM [6]): 0.698 µM
- %max (GBM [7]): 47.9%
- EC50 (GBM [8]): 0.268 µM
- %max (GBM [9]): 64.3%
- EC50 (HepG2 [10]): 1.69 µM
- %max (HepG2 [11]): 25%
- Activity (SF-295): Active
- Activity (SF-539): Active
- Activity (COLO 205): Active
- Activity (HT-29): Active
- Activity (HCC 2998): Active
- inhibition (Bos taurus [12]): 53%
- IC50 [13]: 1.4 µM
- EC50 [14]: 2.1 µM

SMILES: CCn1c2ccccc2c2cc(C(O)c3ccc(C)c4ccccc34)ccc21 (centres undefined)
- EC50 (T98G [1]): 0.56 µM
- %max (T98G [4]): 72.8%
- EC50 (GBM [5]): 0.63 µM
- %max (GBM [15]): 44%
- EC50 (GBM [6]): 0.633 µM
- %max (GBM [7]): 56%
- EC50 (GBM [8]): 0.386 µM
- %max (GBM [16]): 50.6%
- EC50 (HepG2 [10]): 0.101 µM
- %max (HepG2 [17]): 30.8%
- Activity (SF-295): Active
- Activity (SF-539): Active
- Activity (COLO 205): Active
- Activity (HT-29): Active
- Activity (HCC 2998): Active
- inhibition (Bos taurus [12]): 70%
- IC50 [13]: 1.6 µM
- EC50 [14]: 6.4 µM

SMILES: CCn1c2ccccc2c2cc(C(=O)N3CCN(C)CC3)ccc21
- EC50 (T98G [1]): > 10 µM
- %max (T98G [2]): 13.2%

SMILES: CCn1c2ccccc2c2cc(C(=O)c3ccc(F)cc3)ccc21
- EC50 (T98G [1]): 8 µM
- %max (T98G [2]): 54.8%

SMILES: CCn1c2ccccc2c2cc(C(=O)N3CCCc4ccccc43)ccc21
- EC50 (T98G [1]): 0.757 µM
- %max (T98G [18]): 89%
- EC50 (GBM [5]): 0.613 µM
- %max (GBM [19]): 98.9%
- EC50 (GBM [6]): 0.846 µM
- %max (GBM [20]): 98.6%
- EC50 (GBM [8]): 1.82 µM
- %max (GBM [21]): 97.2%
- %max (HepG2 [11]): 8.3%
- inhibition (Bos taurus [12]): 41%
- IC50 [13]: 4.4 µM
- EC50 [14]: 5.3 µM

SMILES: CCCn1c2ccccc2c2cc(C(=O)c3ccc(C)c4ccccc34)ccc21
- EC50 (T98G [1]): > 10 µM
- %max (T98G [2]): 16.3%

SMILES: CCn1c2ccc(C(=O)c3ccc(C)c4ccccc34)cc2c2ccc(OC)cc21
- EC50 (T98G [1]): 2.6 µM
- %max (T98G [2]): 71.6%

SMILES: CCn1c2ccccc2c2cc(C(=O)c3cccc4ncccc34)ccc21
- EC50 (T98G [1]): 0.184 µM
- %max (T98G [18]): 74.4%
- EC50 (GBM [5]): 0.316 µM
- %max (GBM [15]): 44.8%
- EC50 (GBM [6]): 0.407 µM
- %max (GBM [22]): 53.9%
- EC50 (GBM [8]): 0.335 µM
- %max (GBM [9]): 58.9%
- EC50 (HepG2 [10]): 0.066 µM
- %max (HepG2 [23]): 28.6%
- Activity (SF-295): Active
- Activity (SF-539): Active
- Activity (COLO 205): Active
- Activity (HT-29): Active
- Activity (HCC 2998): Active
- inhibition (Bos taurus [12]): 91%
- inhibition (Bos taurus [24]): 61%
- IC50 [13]: 0.89 µM
- EC50 [14]: 3.4 µM

SMILES: CCn1c2ccccc2c2cc(C(=O)Cc3ccccc3)ccc21
- EC50 (T98G [1]): > 10 µM
- %max (T98G [2]): 14%
